Reference: ChEMBL document CHEMBL2311274, “Triazole-based inhibitors of geranylgeranyltransferase II” (Bioorg Med Chem Lett, 2013)

Columns and labels:
[1] = Inhibition of recombinant GGTase 2 (unknown origin) by scintillation counting in presence of [3H]GGPP; design: species or system Homo sapiens
How it was run: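 Recombinant GGTase II reaction containing radiolabeled GGPP as prenyl donor, a Rab protein as acceptor substrate, and REP. IC50 obtained from inhibition of transfer.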

RPMI-8226 = test: Cytotoxicity against human multiple myeloma RPMI8226 measured after 24 to 48 hrs by MTT assay; type: functional, cell-based

IC50 [1] [µM]	SMILES	IC50 (RPMI-8226) [µM]
> 2000	CC(C)=CCCC(C)=CCn1cc(CC(P(=O)(O)O)P(=O)(O)O)nn1 (mixture of isomers)	> 1000
> 1000	O=P(O)(O)C(O)(Cc1cccnc1)P(=O)(O)O [RISEDRONIC ACID]	
100	CC(C)=CCC/C(C)=C/CC/C(C)=C/CCC(C)=CCn1cc(CC(P(=O)(O)O)P(=O)(O)O)nn1 (mixture of isomers)	1000
2000	O=P(O)(O)C(Cc1cn(Cc2ccccc2)nn1)P(=O)(O)O	> 1000
650	CC(C)=CCC/C(C)=C/CCC(C)=CCn1cc(CC(P(=O)(O)O)P(=O)(O)O)nn1 (mixture of isomers)	900

SMILES	IC50 [1] [µM]	IC50 (RPMI-8226) [µM]
O=P(O)(O)C(Cc1cn(Cc2ccc3ccccc3c2)nn1)P(=O)(O)O	> 2000	> 1000
